In brackets after ≈: the same amount, converted by molar mass. Activity calls are given as the source filed them. The calls are words filed in the database; no cut-off is given here.
Columns and labels:
[1] = Protective index, ratio of CD50 for human HeLa cells to ID50 for Human rhinovirus 39
In short: (§1)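 PI = CD₅₀/ID₅₀. For CD₅₀, HeLa (Ohio strain) monolayers in DMEM with 10% fetal calf serum were exposed to a range of compound concentrations at 37 °C, 5% CO₂. Morphology was checked by light microscopy at 24, 48 and 72 h. Viability read by MTT; CD₅₀ = concentration reducing control absorbance by 50%. ID₅₀ came from the plaque-reduction virus-yield assay.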

[2] = Protective index, ratio of CD50 for human HeLa cells to ID50 for Human rhinovirus 14; in short: as §1
[3] = Cytotoxicity against human HeLa cells after 24 to 72 hrs by MTT assay; type: cell-based; conditions: read-out: CD50 (the source's name)
In short: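 HeLa (Ohio strain) monolayers in DMEM with 1% non-essential amino acids, penicillin/streptomycin and 10% FCS at 37 °C, 5% CO₂, exposed to various compound concentrations. Morphology (rounding, shrinking, detachment) was checked by light microscopy at 24, 48 and 72 h, and viability read by MTT colorimetry. CD₅₀ is the concentration reducing control absorbance by 50%.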

rhinovirus A39 = assay: Antiviral activity against Human rhinovirus 39 assessed as reduction in virus yield after 24 to 36 hrs by agar plaque assay; type: functional; conditions: Rhinovirus A; read-out: ID50 (the source's name)
In short: (§2)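 Virus-yield reduction: infected monolayers given serial dilutions of compound, incubated 24–36 h at 33 °C, 3% CO₂ until cytopathic effect in controls was almost total. Monolayers then frozen and thawed; virus in supernatant titrated by plaque assay (50% plaque reduction in Hep-2 cells). ID₅₀ is the concentration inhibiting plaque formation by 50%, from dose–response curves by linear regression.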

rhinovirus B14 [4] = assay: Antiviral activity against Human rhinovirus 14 assessed as reduction in virus yield after 24 to 36 hrs by agar plaque assay; type: functional; conditions: Rhinovirus B; read-out: ID50 (the source's name); in short: as §2
rhinovirus B14 [5] = assay: Antiviral activity against Human rhinovirus 14 assessed as reduction in virus yield at 5 ug/ml added 4 to 5 hrs after infection by agar plaque assay; type: functional, organism-based
In short: (§3)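 HRV14 (group A, ATCC; working stocks prepared as cellular lysates in DMEM with 2% heat-inactivated FCS). Compound was added to cells at different times, from h −1 to several hours post infection, and incubated 24–36 h at 33 °C, 3% CO₂ until cytopathic effect in controls was almost total. Monolayers were then freeze-thawed and supernatant virus titrated by plaque assay.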

rhinovirus B14 [6] = assay: Antiviral activity against Human rhinovirus 14 assessed as reduction in virus yield at 5 ug/ml added within 3 hrs after infection by agar plaque assay; type: functional, organism-based; in short: as §3
rhinovirus B14 [7] = assay: Reversible antiviral activity against Human rhinovirus 14 assessed as reduction in virus yield by agar plaque assay; type: functional, organism-based

SMILES	PI [1]	PI [2]	CC50 [3] [µg/mL]	IC50 (rhinovirus A39) [µg/mL]	IC50 (rhinovirus B14 [4]) [µg/mL]	Activity (rhinovirus B14 [5])	Activity (rhinovirus B14 [6])	Activity (rhinovirus B14 [7])
Fc1ccc(OCCCOc2ccc3c(c2)OCO3)cc1	1	1	25 (≈ 86.1 µM)	25 (≈ 86.1 µM)	25 (≈ 86.1 µM)	–	–	–
CC(=O)c1ccc(OCCCOCCc2cc(C)no2)cc1	8	2	50 (≈ 165 µM)	6 (≈ 19.8 µM)	25 (≈ 82.4 µM)	–	–	–
Cc1cc(OCCCOc2ccc3c(c2)OCO3)on1	4	2	50 (≈ 180 µM)	12 (≈ 43.3 µM)	25 (≈ 90.2 µM)	–	–	–
CCOc1nc2ccc(OCCCOc3ccc4c(c3)OCO4)cc2o1	16	8	200 (≈ 560 µM)	12 (≈ 33.6 µM)	25 (≈ 70 µM)	–	–	–
CC(=O)c1ccc(OCCCOc2ccc3c(c2)OCO3)cc1	1	1	25 (≈ 79.5 µM)	25 (≈ 79.5 µM)	25 (≈ 79.5 µM)	–	–	–
CCOc1nc2ccc(OCCCOc3ccc(C#N)cc3)cc2o1	33	2	50 (≈ 148 µM)	1.5 (≈ 4.43 µM)	25 (≈ 73.9 µM)	–	–	–
CC(=O)c1ccc(OCCCOCc2ccc3c(c2)OCO3)cc1	8	8	50 (≈ 152 µM)	6 (≈ 18.3 µM)	6 (≈ 18.3 µM)	–	–	–
Cc1cc(CCOCCCOc2ccc3c(c2)OCO3)on1	1	1	50 (≈ 164 µM)	50 (≈ 164 µM)	50 (≈ 164 µM)	–	–	–
CCOc1nc2ccc(OCCCOc3ccc(C(C)=O)cc3)cc2o1	2000	400	200 (≈ 563 µM)	0.1 (≈ 0.281 µM)	0.5 (≈ 1.41 µM)	inactive	Active	Active
CCOC(=O)c1ccc(OCCCOCCc2cc(C)no2)cc1	714	714	50 (≈ 150 µM)	0.07 (≈ 0.21 µM)	0.07 (≈ 0.21 µM)	–	–	–
CCOC(=O)c1ccc(OCCC2CCN(c3ccc(C)nn3)CC2)cc1 [PIRODAVIR]	516	258	3.1 (≈ 8.39 µM)	0.006 (≈ 0.0162 µM)	0.012 (≈ 0.0325 µM)	inactive	Active	–

From ChEMBL document CHEMBL3352302, “Synthesis of new compounds with promising antiviral properties against group A and B Human Rhinoviruses” (Bioorg Med Chem, 2014)
